From PMC2813064 (Bioconjugate chemistry, 2010)
“Also recorded” adds a separate entry of the source.

Legend:
[1] = Zeta potential of peptide-DNA polyplexes; assay type: physicochemical; conditions: positive (+ mV); peptide-DNA polyplex 0.5 nmol peptide per µg DNA, 5 mM Hepes, pH 7.4 (footnote), mean of ten measurements
Summary of the method: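 Polyplex was made in 5 mM Hepes at 30 µg/ml DNA with 15 nmol/ml peptide. Zeta potential was read on a ZetaPlus instrument straight after QELS particle sizing at a 90° scatter angle, as the mean of ten measurements.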

CHO cells = experiment: In vitro gene transfer; assay type: cell-based; conditions: 10 µg pGL3, luciferase at 24 hrs, Fig. 5
Summary of the method: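 Cells: CHO, 5 × 10^5 per 35 mm well, grown to about 50% confluency in MEM with 2 or 10% FBS, 1 mM sodium pyruvate and pen/strep. Polyplexes: peptide and pGL3 at 0.1–0.75 nmol peptide per µg DNA, in HBM (5 mM Hepes, 0.27 M mannitol, pH 7.5). Triplicate wells, 24 h. Luciferase RLU were converted to fmol by standard curve and normalized to mg protein (BCA).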

Erythrocytes = experiment: RBC hemolysis assay; assay type: cell-based, mice; conditions: peptide DNA polyplexes (1.5 nmols and 7.5 µg pGL3), pH 7.4, Fig. 4C
Summary of the method: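 Erythrocytes from male ICR mouse heart blood (heparinized) were washed three times in 0.15 M PBS pH 7.4 and diluted to 1.5 × 10^8 cells/ml. 7.5 × 10^6 cells were added to the polyplexes (1.5 nmol peptide, 7.5 µg pGL3) in triplicate and held 1 h at 37°C, then filtered. Filtrate Abs410 nm was expressed against 100% lysis with water replacing PBS.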

[2] = test system: HepG2, 3T3, and CHO cells; experiment: In vitro gene transfer; assay type: cell-based; conditions: 0.5 nmol peptide per µg pGL3, 10 µg pGL3, luciferase at 24 hrs, Fig. 6
Summary of the method: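 Plating: HepG2, CHO or 3T3, 5 × 10^5 cells per 35 mm well, about 50% confluent. Transfection: 10 µg pGL3 polyplex (0.5 nmol peptide/µg DNA, 30 µg/ml DNA in 5 mM Hepes/0.27 M mannitol pH 7.5), added dropwise in triplicate for 24 h in MEM with 2 or 10% FBS. Read-out: lysate luciferase (0.5 mM D-luciferin injection, 10 s integration) as fmol per mg protein, mean ± SD of triplicates.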

| Substance | Zeta Potential [1] [mV] | Gene expression, fold greater than poly(Acr-Arg)4-Mal-melittin (CHO cells) | Hemolytic activity when combined with pGL3 (Erythrocytes) | Gene transfer, fold lower than poly(Acr-Arg)2–4-SS-melittin [2] |
| --- | --- | --- | --- | --- |
| (Acr-Arg)4-C-CWKKGIGAVLKVLTTGLPALISLIKRKRQQ (disulfide) [poly(Acr-Arg)4-SS-melittin] | 29 ± 2.6 | approximately 1000 fold | completely neutralized; also recorded: non hemolytic |  |
| (CWKKGIGAVLKVLTTGLPALISLIKRKRQQ)2 (disulfide) [Dimeric-melittin] |  |  |  | 10–100 fold |
| W(Lys(Ac)-Arg)4-C-CWKKGIGAVLKVLTTGLPALISLIKRKRQQ (disulfide) [poly(Lys(Ac)-Arg)4-SS-melittin] | 20 ± 2.9 |  |  |  |
| (Acr-Arg)3-C-CWKKGIGAVLKVLTTGLPALISLIKRKRQQ (disulfide) [poly(Acr-Arg)3-SS-melittin] | 29 ± 4.5 |  |  |  |
| (Acr-Arg)2-C-CWKKGIGAVLKVLTTGLPALISLIKRKRQQ (disulfide) [poly(Acr-Arg)2-SS-melittin] | 25 ± 2.2 |  |  |  |
